Assay results published in ChEMBL document CHEMBL1124444, “Hydroxyacetophenone-derived antagonists of the peptidoleukotrienes” (1989).
The source made the active and inactive calls. No cut-off for these calls is given here.

Columns and labels:
Cavia porcellus [1] = species: Cavia porcellus; test: Percent inhibition of the leukotriene E4 (LTE4)-induced contraction of guinea pig tracheal spirals at 5 uM concentration; type: functional; settings: Trachea
Procedure, shortened: (§1)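 Guinea pig tracheal spirals were split into paired sections in 10 mL baths of modified Krebs at 37 °C, gassed with 95% O₂/5% CO₂, under 2 g resting tension. After 60 min equilibration (washes every 15 min), reproducible contractions to 8 nM LTD₄ or 8 nM LTE₄ were obtained. Compound was added for 10 min, then agonist challenge repeated; percent inhibition is relative to the vehicle-treated paired section.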

[2] = biological target: T1, Cysteinyl leukotriene receptor 1 (Cavia porcellus) (UniProt Q2NNR5); test: Dissociation constant (KB) […] was evaluated in vitro in isolated guinea pig tracheal strips
T1 sequence (whole entry): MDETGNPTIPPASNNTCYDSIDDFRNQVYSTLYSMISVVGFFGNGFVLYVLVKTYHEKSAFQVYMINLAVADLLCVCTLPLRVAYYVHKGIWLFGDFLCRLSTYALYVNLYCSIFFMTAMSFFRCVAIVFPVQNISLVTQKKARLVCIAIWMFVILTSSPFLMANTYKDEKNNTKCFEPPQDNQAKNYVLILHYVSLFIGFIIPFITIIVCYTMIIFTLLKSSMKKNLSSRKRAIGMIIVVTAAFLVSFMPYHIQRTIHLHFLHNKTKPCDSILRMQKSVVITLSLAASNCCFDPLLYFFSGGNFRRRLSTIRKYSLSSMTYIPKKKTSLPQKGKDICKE

Cavia porcellus [3] = test: Compound (50 mg/kg, intraperitoneally) was tested in spontaneously breathing, conscious guinea pigs challenged with aerosolized LTD4 (60-min pretreatment); type: functional
Cavia porcellus [4] = species: Cavia porcellus; test: Inhibition of the leukotriene D4 (LTD4)-induced contraction of guinea pig tracheal spirals at 10 uM concentration; type: functional; settings: Trachea; procedure, shortened: as §1
Cavia porcellus [5] = species: Cavia porcellus; test: Percent inhibition of the leukotriene D4 (LTD4)-induced contraction of guinea pig tracheal spirals at 4 uM concentration; NS means data was not statistically significant.; type: functional; settings: Trachea; procedure, shortened: as §1
Cavia porcellus [6] = species: Cavia porcellus; test: Percent inhibition of the leukotriene E4 (LTE4)-induced contraction of guinea pig tracheal spirals at 10 uM concentration; NS means data was not statistically significant; type: functional; settings: Trachea; procedure, shortened: as §1
Cavia porcellus [7] = test: Compound (50 mg/kg, intraperitoneally) was tested in spontaneously breathing, conscious guinea pigs challenged with aerosolized LTD4 (30-min pretreatment); type: functional
Cavia porcellus [8] = species: Cavia porcellus; test: Percent inhibition of the leukotriene D4 (LTD4)-induced contraction of guinea pig tracheal spirals at 10 uM concentration; NS meana data was not statistically significant; type: functional; settings: Trachea; procedure, shortened: as §1
Cavia porcellus [9] = test: Compound (50 mg/kg, intraperitoneally) was tested in spontaneously breathing, conscious guinea pigs challenged with aerosolized LTD4 (60-min pretreatment); NS means data were not statistically significant.; type: functional, organism-based
Cavia porcellus [10] = species: Cavia porcellus; test: Percent inhibition of the leukotriene D4-induced contraction of guinea pig tracheal spirals at 4 uM concentration; type: functional; settings: Trachea; procedure, shortened: as §1
Cavia porcellus [11] = species: Cavia porcellus; test: Percent inhibition of the leukotriene D4 (LTD4)-induced contraction of guinea pig tracheal spirals at 100 uM concentration; type: functional; settings: Trachea; procedure, shortened: as §1
Cavia porcellus [12] = species: Cavia porcellus; test: Percent inhibition of the leukotriene D4 (LTD4)-induced contraction of guinea pig tracheal spirals at 10 uM concentration; NS means data was not statistically significant.; type: functional; settings: Trachea; procedure, shortened: as §1
Cavia porcellus [13] = species: Cavia porcellus; test: Percent inhibition of the leukotriene E4 (LTE4)-induced contraction of guinea pig tracheal spirals at 10 uM concentration; NS means data was not statistically significant; settings: Trachea
Cavia porcellus [14] = species: Cavia porcellus; test: Percent inhibition of the leukotriene D4 (LTD4)-induced contraction of guinea pig tracheal spirals at 50 uM concentration; type: functional; settings: Trachea; procedure, shortened: as §1
Cavia porcellus [15] = species: Cavia porcellus; test: Percent inhibition of the leukotriene D4 (LTD4)-induced contraction of guinea pig tracheal spirals at 5 uM concentration; type: functional; settings: Trachea; procedure, shortened: as §1
Cavia porcellus [16] = species: Cavia porcellus; test: Percent inhibition of the leukotriene D4 (LTD4)-induced contraction of guinea pig tracheal spirals at 10 uM concentration; type: functional; settings: Trachea; procedure, shortened: as §1
Cavia porcellus [17] = species: Cavia porcellus; test: Percent inhibition of the leukotriene E4 (LTE4)-induced contraction of guinea pig tracheal spirals at 1 uM concentration; NS means data was not statistically significant; settings: Trachea
Cavia porcellus [18] = species: Cavia porcellus; test: Percent inhibition of the leukotriene E4 (LTE4)-induced contraction of guinea pig tracheal spirals at 3.3 uM concentration; settings: Trachea
Cavia porcellus [19] = species: Cavia porcellus; test: Percent inhibition of the leukotriene D4 (LTD4)-induced contraction of guinea pig tracheal spirals at 4 uM concentration; NS means data was not statistically significant; type: functional; settings: Trachea; procedure, shortened: as §1
Cavia porcellus [20] = species: Cavia porcellus; test: Percent inhibition of the leukotriene E4 (LTE4)-induced contraction of guinea pig tracheal spirals at 1 uM concentration; type: functional; settings: Trachea; procedure, shortened: as §1
Cavia porcellus [21] = species: Cavia porcellus; test: Percent inhibition of the leukotriene E4 (LTE4)-induced contraction of guinea pig tracheal spirals at 50 uM concentration; type: functional; settings: Trachea; procedure, shortened: as §1
Cavia porcellus [22] = species: Cavia porcellus; test: Percent inhibition of the leukotriene E4 (LTE4)-induced contraction of guinea pig tracheal spirals at 10 uM concentration; type: functional; settings: Trachea; procedure, shortened: as §1
Cavia porcellus [23] = species: Cavia porcellus; test: Percent inhibition of the leukotriene E4 (LTE4)-induced contraction of guinea pig tracheal spirals at 10 uM concentration; NS means data was not statistically significant.; type: functional; settings: Trachea; procedure, shortened: as §1
Cavia porcellus [24] = species: Cavia porcellus; test: Percent inhibition of the leukotriene D4 (LTD4)-induced contraction of guinea pig tracheal spirals at 10 uM concentration; NS means data was not statistically significant; type: functional; settings: Trachea; procedure, shortened: as §1
[25] = biological target: T1, Cysteinyl leukotriene receptor 1 (Cavia porcellus); test: Dissociation constant (KB) versus Cysteinyl leukotriene D4 receptor was evaluated in vitro in isolated guinea pig tracheal strips
Cavia porcellus [26] = species: Cavia porcellus; test: Percent inhibition of the leukotriene E4 (LTE4)-induced contraction of guinea pig tracheal spirals at 0.33 uM concentration; settings: Trachea
Cavia porcellus [27] = species: Cavia porcellus; test: Percent inhibition of the leukotriene E4 (LTE4)-induced contraction of guinea pig tracheal spirals at 1 uM concentration; settings: Trachea

## CCCc1c(OCc2ccc(C(=O)O)cc2OC)ccc(C(=O)OC)c1O
Cavia porcellus [1]
  inhibition at 5 µM: 52%
[2]
  Kb: 3180 nM
Cavia porcellus [3]
  Protection: 29%

## CCCc1c(OCc2ccc(C(=O)O)cc2OC)ccc(C(C)=O)c1N
Cavia porcellus [4]
  inhibition at 10 µM: 43%
Cavia porcellus [5]
  inhibition: Not statistically significant

## CCCc1c(OCc2ccc(C(=O)O)cc2OC)ccc(C(=O)Oc2ccccc2)c1O
Cavia porcellus [6]
  inhibition: Not statistically significant

## CCCc1c(OCc2ccc(C(=O)O)cc2F)ccc(C(C)=O)c1O
[2]
  Kb: 520 nM
Cavia porcellus [4]
  inhibition at 10 µM: 99%
Cavia porcellus [7]
  Protection: 18%
Cavia porcellus [3]
  Protection: 0%

## COc1cc(C(=O)O)ccc1COc1ccc(C(C)=O)c(O)c1
Cavia porcellus [8]
  inhibition: Not statistically significant

## CCCc1c(OCC(O)COc2ccc3c(=O)cc(C(=O)O)oc3c2CCC)ccc(C(C)=O)c1O (centres undefined) [FPL-55712]
Cavia porcellus [7]
  Protection: 32%
Cavia porcellus [9]
  Protection: inactive
Cavia porcellus [10]
  inhibition at 4 µM: 62%

## CCCc1c(OCc2ccccc2C(=O)O)ccc(C(C)=O)c1O
Cavia porcellus [11]
  inhibition at 100 µM: 91%
Cavia porcellus [12]
  inhibition: Not statistically significant

## CCCc1c(N(Cc2ccc(C(=O)O)cc2OC)C(C)=O)ccc(C(C)=O)c1O
Cavia porcellus [13]
  inhibition: Not statistically significant

## CCCc1c(OCc2ccc(C(=O)O)cc2OC)ccc(C(=O)c2ccccc2)c1O
Cavia porcellus [14]
  inhibition at 50 µM: 20%
Cavia porcellus [13]
  inhibition: Not statistically significant

## C/C=C(\c1ccccc1)c1c(OCc2ccc(C(=O)O)cc2OC)ccc(C(C)=O)c1O
Cavia porcellus [15]
  inhibition at 5 µM: 24%

## CCCc1c(OCc2ccc(C(=O)O)cc2OC)ccc(C=O)c1O
Cavia porcellus [16]
  inhibition at 10 µM: 54%

## CCCC(=O)N(Cc1ccc(C(=O)O)cc1OC)c1ccc(C(C)=O)c(O)c1
Cavia porcellus [13]
  inhibition: Not statistically significant

## CCC(C)c1c(OCc2ccc(C(=O)O)cc2OC)ccc(C(C)=O)c1O (centres undefined)
Cavia porcellus [15]
  inhibition at 5 µM: 85%
Cavia porcellus [4]
  inhibition at 10 µM: 100%

## CCCc1c(OCc2ccc(-c3nn[nH]n3)cc2OC)ccc(C(C)=O)c1O
Cavia porcellus [17]
  inhibition: Not statistically significant
Cavia porcellus [18]
  inhibition at 3.3 µM: 45%

## CCCc1c(OCc2ccc(C(=O)O)c(OC)c2)ccc(C(C)=O)c1O
Cavia porcellus [4]
  inhibition at 10 µM: 44%
Cavia porcellus [19]
  inhibition: Not statistically significant

## C=C(C)Cc1c(OCc2ccc(C(=O)O)cc2OC)ccc(C(C)=O)c1O
Cavia porcellus [1]
  inhibition at 5 µM: 82%
[2]
  Kb: 1640 nM
Cavia porcellus [3]
  Protection: 30%
Cavia porcellus [20]
  inhibition at 1 µM: 35%

## CCCc1c(OCc2ccc(C(=O)O)cc2OC)ccc(C(=O)N2CCCC2)c1O
Cavia porcellus [14]
  inhibition at 50 µM: 90%
Cavia porcellus [4]
  inhibition at 10 µM: 37%

## CCCN(Cc1ccc(C(=O)O)cc1OC)c1ccc(C(C)=O)c(O)c1
Cavia porcellus [21]
  inhibition at 50 µM: 35%
Cavia porcellus [22]
  inhibition at 10 µM: 24%

## CCCc1c(OCc2ccc(C(=O)O)cc2OC)ccc(C(=O)N(C)C)c1O
Cavia porcellus [21]
  inhibition at 50 µM: 84%
Cavia porcellus [23]
  inhibition: Not statistically significant

## COc1cc(C(=O)O)ccc1COc1ccc2c(C)cc(=O)oc2c1
Cavia porcellus [24]
  inhibition: Not statistically significant

## CCCc1c(OCc2ccc(C(=O)O)cc2OC)ccc(C(C)=O)c1O
Cavia porcellus [4]
  inhibition at 10 µM: 99%
[25]
  Kb: 360 nM
Cavia porcellus [3]
  Protection: 19%

## CCCc1c(OCCC[S+]([O-])CC(=O)O)ccc(C(C)=O)c1O (centres undefined)
Cavia porcellus [12]
  inhibition: Not statistically significant

## CCCCCC(=O)c1ccc(OCc2ccc(C(=O)O)cc2OC)c(CCC)c1O
Cavia porcellus [14]
  inhibition at 50 µM: 20%

## CCCc1c(OCC(O)CNC(CS)C(=O)NCC(=O)O)ccc(C(C)=O)c1O (centres undefined)
Cavia porcellus [11]
  inhibition at 100 µM: 33%

## CCCc1c(OCc2cccc(NC(=O)c3ccccc3C(=O)O)c2)ccc(C(C)=O)c1O
[2]
  Kb: 160 nM
Cavia porcellus [26]
  inhibition at 0.33 µM: 45%
Cavia porcellus [27]
  inhibition at 1 µM: 94%
Cavia porcellus [3]
  Protection: 9%
